Assay results as given in ChEMBL document CHEMBL1781898, “Orally active achiral N-hydroxyformamide inhibitors of ADAM-TS4 (aggrecanase-1) and ADAM-TS5 (aggrecanase-2) for the treatment of osteoarthritis” (Bioorg Med Chem Lett, 2011).

Assays:
[1] = molecular target: T1, A disintegrin and metalloproteinase with thrombospondin motifs 4 (Homo sapiens, UniProt O75173); experiment: Inhibition of ADAMTS-4 assessed as substrate cleavage after 16 hrs by fluorescence assay
T1 sequence (O75173 whole entry): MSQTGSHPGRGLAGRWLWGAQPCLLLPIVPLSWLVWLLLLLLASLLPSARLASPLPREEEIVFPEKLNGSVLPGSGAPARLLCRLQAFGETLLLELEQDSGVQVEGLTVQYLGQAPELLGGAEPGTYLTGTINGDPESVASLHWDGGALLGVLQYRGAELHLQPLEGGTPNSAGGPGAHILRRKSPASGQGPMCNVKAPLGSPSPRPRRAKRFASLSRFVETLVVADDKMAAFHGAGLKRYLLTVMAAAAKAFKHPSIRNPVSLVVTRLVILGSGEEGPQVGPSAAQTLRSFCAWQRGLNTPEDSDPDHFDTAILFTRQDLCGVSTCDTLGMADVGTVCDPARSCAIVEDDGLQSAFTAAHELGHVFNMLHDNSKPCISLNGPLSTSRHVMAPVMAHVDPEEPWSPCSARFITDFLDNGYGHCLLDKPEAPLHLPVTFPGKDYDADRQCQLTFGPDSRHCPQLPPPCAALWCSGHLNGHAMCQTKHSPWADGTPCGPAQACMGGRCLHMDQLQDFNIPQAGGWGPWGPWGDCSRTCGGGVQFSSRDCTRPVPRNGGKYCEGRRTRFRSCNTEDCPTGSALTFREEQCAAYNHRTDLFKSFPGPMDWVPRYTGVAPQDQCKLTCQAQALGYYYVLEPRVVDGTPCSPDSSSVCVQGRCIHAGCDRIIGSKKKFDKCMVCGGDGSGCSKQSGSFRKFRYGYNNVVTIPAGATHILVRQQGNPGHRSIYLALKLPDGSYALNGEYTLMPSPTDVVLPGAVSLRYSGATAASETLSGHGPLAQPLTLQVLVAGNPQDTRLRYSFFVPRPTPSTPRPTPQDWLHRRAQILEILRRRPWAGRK
Procedure, shortened: (§1)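 Enzyme inhibition IC50s derived from at least six measurements, standard errors normally <5% within an assay; a standard compound run to keep assay-to-assay variability within twofold.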

[2] = molecular target: T2, A disintegrin and metalloproteinase with thrombospondin motifs 5 (Homo sapiens, UniProt Q9UNA0); experiment: Inhibition of ADAMTS-5 assessed as substrate cleavage after 16 hrs by fluorescence assay; procedure, shortened: as §1
T2 sequence (Q9UNA0 whole entry): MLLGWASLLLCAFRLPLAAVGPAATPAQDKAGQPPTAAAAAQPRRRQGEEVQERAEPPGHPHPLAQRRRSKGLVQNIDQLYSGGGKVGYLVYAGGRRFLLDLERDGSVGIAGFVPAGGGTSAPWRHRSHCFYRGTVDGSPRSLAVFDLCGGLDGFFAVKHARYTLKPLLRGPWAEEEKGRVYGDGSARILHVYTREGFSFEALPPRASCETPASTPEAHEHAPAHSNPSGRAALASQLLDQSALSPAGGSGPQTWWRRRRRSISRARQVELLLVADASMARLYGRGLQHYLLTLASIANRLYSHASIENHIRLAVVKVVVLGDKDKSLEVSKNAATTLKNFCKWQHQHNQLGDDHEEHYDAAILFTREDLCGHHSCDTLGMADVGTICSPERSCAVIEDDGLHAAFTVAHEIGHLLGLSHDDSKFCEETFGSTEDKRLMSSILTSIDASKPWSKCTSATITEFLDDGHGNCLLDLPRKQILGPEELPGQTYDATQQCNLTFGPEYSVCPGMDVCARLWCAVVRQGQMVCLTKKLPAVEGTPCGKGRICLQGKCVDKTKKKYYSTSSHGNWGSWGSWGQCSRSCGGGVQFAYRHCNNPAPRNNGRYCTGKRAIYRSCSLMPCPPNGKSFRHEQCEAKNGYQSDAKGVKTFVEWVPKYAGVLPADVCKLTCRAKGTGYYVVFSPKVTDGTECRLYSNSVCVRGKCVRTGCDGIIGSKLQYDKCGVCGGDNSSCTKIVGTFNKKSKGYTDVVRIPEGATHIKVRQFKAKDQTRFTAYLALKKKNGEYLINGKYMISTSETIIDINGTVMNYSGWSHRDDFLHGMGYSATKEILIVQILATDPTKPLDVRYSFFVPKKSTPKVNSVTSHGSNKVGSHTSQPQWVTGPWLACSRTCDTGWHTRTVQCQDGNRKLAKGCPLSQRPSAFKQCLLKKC

Collagenase 3 = Collagenase 3 (Homo sapiens, UniProt P45452); experiment: Inhibition of recombinant human MMP-13 assessed as substrate cleavage after 20 hrs by fluorescence assay; procedure, shortened: as §1
Cytochrome P450 3A4 = Cytochrome P450 3A4 (Homo sapiens, UniProt P08684); experiment: Inhibition of CYP3A4; assay type: ADME
Sequence of Cytochrome P450 3A4 (P08684 whole entry, canonical isoform): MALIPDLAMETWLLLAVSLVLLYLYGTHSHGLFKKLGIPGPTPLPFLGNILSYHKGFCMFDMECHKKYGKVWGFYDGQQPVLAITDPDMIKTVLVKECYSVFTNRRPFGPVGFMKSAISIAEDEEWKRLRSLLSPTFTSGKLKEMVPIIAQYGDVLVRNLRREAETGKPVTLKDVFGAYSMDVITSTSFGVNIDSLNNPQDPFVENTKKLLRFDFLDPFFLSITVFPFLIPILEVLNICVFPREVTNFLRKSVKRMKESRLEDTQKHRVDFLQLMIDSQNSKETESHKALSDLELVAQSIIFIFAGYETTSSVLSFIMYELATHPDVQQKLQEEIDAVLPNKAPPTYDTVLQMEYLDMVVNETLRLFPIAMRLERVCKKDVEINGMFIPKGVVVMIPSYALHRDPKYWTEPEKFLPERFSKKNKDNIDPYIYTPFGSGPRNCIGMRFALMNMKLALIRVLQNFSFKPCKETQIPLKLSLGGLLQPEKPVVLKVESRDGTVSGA
Procedure, shortened: (§2)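 Inhibition of cytochrome P450 isoforms 1A2, 2C9, 2C19, 2D6 and 3A4, reported as pIC50.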

[3] = molecular target: 72 kDa type IV collagenase (Homo sapiens, UniProt P08253); experiment: Inhibition of recombinant human MMP-2 assessed as substrate cleavage after 20 hrs by fluorescence assay; procedure, shortened: as §1
Sequence of 72 kDa type IV collagenase (P08253 whole entry): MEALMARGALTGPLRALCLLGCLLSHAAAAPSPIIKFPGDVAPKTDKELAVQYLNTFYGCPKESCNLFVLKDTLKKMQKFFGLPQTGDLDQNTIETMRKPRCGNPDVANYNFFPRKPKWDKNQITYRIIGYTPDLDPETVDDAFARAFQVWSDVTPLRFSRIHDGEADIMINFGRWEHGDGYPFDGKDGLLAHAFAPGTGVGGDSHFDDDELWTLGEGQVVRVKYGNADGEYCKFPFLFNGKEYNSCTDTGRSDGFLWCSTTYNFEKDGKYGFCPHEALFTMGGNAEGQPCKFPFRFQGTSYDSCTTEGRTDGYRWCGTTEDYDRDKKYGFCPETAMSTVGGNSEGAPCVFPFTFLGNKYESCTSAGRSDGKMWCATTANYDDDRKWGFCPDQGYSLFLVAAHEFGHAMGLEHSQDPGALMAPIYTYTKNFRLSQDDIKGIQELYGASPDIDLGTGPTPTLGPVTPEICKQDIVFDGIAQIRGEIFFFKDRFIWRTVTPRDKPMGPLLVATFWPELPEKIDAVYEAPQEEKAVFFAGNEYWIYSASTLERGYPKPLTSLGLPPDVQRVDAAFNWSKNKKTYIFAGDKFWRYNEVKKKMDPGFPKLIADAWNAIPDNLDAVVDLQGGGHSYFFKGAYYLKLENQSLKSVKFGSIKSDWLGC

[4] = Clearance in rat at 2 mg/kg, iv; assay type: ADME, organism-based; set-up: dose 2 mg/kg, route intravenous; details: in vivo
Procedure, shortened: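 Rat iv PK: 2 mg/kg iv, n = 2 animals; clearance, half-life and Vdss determined.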

[5] = Half life in mouse; assay type: ADME, organism-based; details: in vivo
[6] = Half life in dog at 1 mg/kg, iv and 1 mg/kg, po; assay type: ADME, organism-based, Canis lupus familiaris; details: in vivo
[7] = Oral bioavailability in dog; assay type: ADME, organism-based, Canis lupus familiaris; details: in vivo
Cytochrome P450 2D6 = Cytochrome P450 2D6 (Homo sapiens, UniProt P10635); experiment: Inhibition of CYP2D6; assay type: ADME; procedure, shortened: as §2
Sequence of Cytochrome P450 2D6 (P10635 whole entry): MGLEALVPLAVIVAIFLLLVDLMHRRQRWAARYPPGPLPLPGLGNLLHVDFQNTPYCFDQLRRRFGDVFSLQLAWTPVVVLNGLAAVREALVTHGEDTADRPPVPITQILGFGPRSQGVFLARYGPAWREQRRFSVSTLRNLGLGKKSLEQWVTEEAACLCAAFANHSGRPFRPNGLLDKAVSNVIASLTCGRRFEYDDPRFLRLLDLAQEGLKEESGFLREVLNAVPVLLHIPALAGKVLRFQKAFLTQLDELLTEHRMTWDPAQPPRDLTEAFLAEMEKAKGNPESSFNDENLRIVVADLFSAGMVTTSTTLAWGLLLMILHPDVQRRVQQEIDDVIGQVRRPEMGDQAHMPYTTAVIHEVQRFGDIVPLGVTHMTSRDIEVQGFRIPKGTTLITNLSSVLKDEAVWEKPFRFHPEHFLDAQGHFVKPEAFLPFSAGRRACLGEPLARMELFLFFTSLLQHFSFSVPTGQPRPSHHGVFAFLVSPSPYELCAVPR

IC50 [1]: 26 nM | IC50 [2]: 860 nM | IC50 (Collagenase 3): > 31000 nM | inhibition (INH) (Cytochrome P450 3A4): Not Active | IC50 [3]: > 23000 nM | clearance [4]: 24 mL/min/kg | half-life [5]: 2.6 h | half-life [6]: 19.1 h | bioavailability [7]: 52% | inhibition (INH) (Cytochrome P450 2D6): Not Active
Structure (SMILES): Cc1noc(C)c1CCC1CCN(S(=O)(=O)CC2(N(O)C=O)CCOCC2)CC1
